# Source: ChEMBL document CHEMBL3808334, “Synthesis and in vitro evaluation of novel triazine analogues as anticancer agents and their interaction studies with bovine serum albumin” (Eur J Med Chem, 2016)
# Legend:
# Format in all cases: functional
# A549 [1] = experiment: Growth inhibition of human A549/ATCC cells incubated for 48 hrs by sulforhodamine B assay; details: A549, 48 h
# In short: (§1)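 Five-dose assay: five concentrations from 10-fold or ½-log serial dilutions. Cells are plated at 5,000–40,000 per well according to doubling time, grown 24 h, then exposed 48 h at 37 °C, 5% CO₂. Fixed with cold 50% TCA (final addition) for 60 min at 4 °C and stained with 0.4% SRB in 1% acetic acid. Bound dye is solubilized in 10 mM Tris base and read at 515 nm. GI₅₀ is where [(Ti−Tz)/(C−Tz)]×100 = 50, with a time-zero plate as Tz.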
# EKVX = experiment: Growth inhibition of human EKVX cells incubated for 48 hrs by sulforhodamine B assay
# In short: (§2)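 Cells seeded at 5,000–40,000/well according to doubling time and preincubated 24 h at 37 °C, 5% CO2. Time-zero plates were TCA-fixed. DMSO concentrate was diluted in medium with 50 µg/ml gentamicin to give five concentrations (10-fold or ½ log steps), then exposed 48 h. Cells were TCA-fixed, stained with 0.4% SRB and read at 515 nm. Percent growth was taken against time-zero and control; GI50, TGI and LC50 derived.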
# NCI-H23 = experiment: Growth inhibition of human NCI-H23 cells incubated for 48 hrs by sulforhodamine B assay; details: NCI-H23, 48 h
# In short: (§3)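 Cells were plated at 5,000–40,000 per well according to doubling time and preincubated 24 h at 37 °C in 5% CO2; time-zero plates were then TCA-fixed. Five concentrations (10-fold or ½-log dilutions, DMSO stock) were incubated 48 h. Cells were TCA-fixed, stained with 0.4% SRB and read at 515 nm. GI50 was taken where [(Ti−Tz)/(C−Tz)]×100 = 50.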
# SN12C [2] = experiment: Growth inhibition of human SN12C cells incubated for 48 hrs by sulforhodamine B assay; details: for CC50: read-out: pLC50 (the source's name) (converted); in short: as §3
# NCI/ADR-RES [3] = experiment: Growth inhibition of human NCI/ADR-RES cells assessed as cell growth at 10^-5 M incubated for 48 hrs by sulforhodamine B assay; details: read-out: Activity
# SN12C [4] = experiment: Growth inhibition of human SN12C cells assessed as cell growth at 10^-8 M incubated for 48 hrs by sulforhodamine B assay; details: read-out: Activity
# MCF7 = experiment: Growth inhibition of human MCF7 cells assessed as cell growth at 10^-8 M incubated for 48 hrs by sulforhodamine B assay; details: MCF7, 48 h, read-out: Activity
# [5] = Growth inhibition of human RXF393 cells assessed as cell growth at 10^-5 M incubated for 48 hrs by sulforhodamine B assay; details: RXF 393, 48 h, read-out: Activity
# [6] = Growth inhibition of human Hs 578T cells assessed as cell growth at 10^-5 M incubated for 48 hrs by sulforhodamine B assay; details: read-out: Activity
# [7] = Growth inhibition of human HL-60(TB) cells assessed as cell growth at 10^-4 M incubated for 48 hrs by sulforhodamine B assay; details: HL-60, 48 h, read-out: Activity
# In short: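 Cells plated at 5,000–40,000/well according to doubling time and preincubated 24 h at 37 °C, 5% CO₂, with time-zero plates TCA-fixed. Drugs were kept as DMSO concentrates at 400× the top concentration and diluted in medium with 50 µg/ml gentamicin. Five 10-fold or ½-log dilutions were run for 48 h, followed by SRB staining and A515. Percent growth = (Ti−Tz)/(C−Tz)×100, or (Ti−Tz)/Tz×100 when Ti<Tz.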
# A549 [8] = experiment: Growth inhibition of human A549/ATCC cells assessed as cell growth at 10^-4 M incubated for 48 hrs by sulforhodamine B assay; details: A549, 48 h, read-out: Activity
# [9] = Growth inhibition of human SNB75 cells assessed as cell growth at 10^-7 M incubated for 48 hrs by sulforhodamine B assay; details: SNB-75, 48 h, read-out: Activity
# M14 = experiment: Growth inhibition of human M14 cells assessed as cell growth at 10^-7 M incubated for 48 hrs by sulforhodamine B assay; details: M14, 48 h, read-out: Activity
# NCI/ADR-RES [10] = experiment: Growth inhibition of human NCI/ADR-RES cells assessed as cell growth at 10^-4 M incubated for 48 hrs by sulforhodamine B assay; details: read-out: Activity
# Malme-3M = experiment: Growth inhibition of human MALME-3M cells assessed as cell growth at 10 uM incubated for 48 hrs by sulforhodamine B assay; details: read-out: Activity
# MDA-MB-435 = experiment: Growth inhibition of human MDA-MB-435 cells assessed as cell growth at 10 uM incubated for 48 hrs by sulforhodamine B assay; details: MDA-MB-435, 48 h, read-out: Activity
# [11] = Growth inhibition of human BT549 cells assessed as cell growth at 10^-7 M incubated for 48 hrs by sulforhodamine B assay; details: BT-549, 48 h, read-out: Activity; in short: as §1
# SR = experiment: Growth inhibition of human SR cells assessed as cell growth at 10^-6 M incubated for 48 hrs by sulforhodamine B assay; details: read-out: Activity
# [12] = Growth inhibition of human LOXIMVI cells assessed as cell growth at 10^-6 M incubated for 48 hrs by sulforhodamine B assay; details: LOX IMVI, read-out: Activity
# [13] = Growth inhibition of human HOP62 cells assessed as cell growth at 10^-5 M incubated for 48 hrs by sulforhodamine B assay; details: HOP-62, 48 h, read-out: Activity
# NCI-H460 = experiment: Growth inhibition of human NCI-H460 cells assessed as cell growth at 10^-5 M incubated for 48 hrs by sulforhodamine B assay; details: NCI-H460, 48 h, read-out: Activity
# [14] = Growth inhibition of human COLO205 cells assessed as cell growth at 10^-5 M incubated for 48 hrs by sulforhodamine B assay; details: COLO 205, 48 h, read-out: Activity; in short: as §2
# KM12 = experiment: Growth inhibition of human KM12 cells assessed as cell growth at 10^-5 M incubated for 48 hrs by sulforhodamine B assay; details: KM12, 48 h, read-out: Activity
# [15] = Growth inhibition of human SNB19 cells assessed as cell growth at 10^-5 M incubated for 48 hrs by sulforhodamine B assay; details: SNB-19, 48 h, read-out: Activity
# [16] = Growth inhibition of human non-small cell lung cancer cells incubated for 48 hrs by sulforhodamine B assay; details: Cancer cell lines; for CC50: read-out: LC50 (the source's name)
# [17] = read-out: LC50 (the source's name)
# [18] = read-out: pLC50 (the source's name) (converted)
smiles,measurement,setting,value
c1ccc(-c2nc(Nc3ccc(-c4nc5ccccc5[nH]4)cc3)nc(N3CCOCC3)n2)cc1,GI50,A549 [1]; read-out: GI50,1.95 µM
same,CC50,A549 [1]; [17],8.25 µM
same,TGI,A549 [1]; read-out: TGI,4.01 µM
same,GI50,A549 [1]; read-out: pGI50 (converted),1.95 µM
same,CC50,A549 [1]; [18],8.32 µM
same,TGI,A549 [1]; read-out: pTGI (converted),3.98 µM
same,GI50,EKVX; read-out: GI50,1.59 µM
same,LC50,EKVX; read-out: LC50,7.33 µM
same,TGI,EKVX; read-out: TGI,3.42 µM
same,GI50,EKVX; read-out: pGI50 (converted),1.58 µM
same,LC50,EKVX; read-out: pLC50 (converted),7.41 µM
same,TGI,EKVX; read-out: pTGI (converted),3.39 µM
same,GI50,NCI-H23; read-out: GI50,2.07 µM
same,CC50,NCI-H23; [17],68.7 µM
same,TGI,NCI-H23; read-out: TGI,4.78 µM
same,GI50,NCI-H23; read-out: pGI50 (converted),2.09 µM
same,CC50,NCI-H23; [18],69.2 µM
same,TGI,NCI-H23; read-out: pTGI (converted),4.79 µM
same,LC50 (50% lethal concentration),SN12C [2],8.47 µM
same,GI50,SN12C [2]; read-out: GI50,1.74 µM
same,TGI,SN12C [2]; read-out: TGI,3.83 µM
same,GI50,SN12C [2]; read-out: pGI50 (converted),1.74 µM
same,CC50,SN12C [2],8.51 µM
same,TGI,SN12C [2]; read-out: pTGI (converted),3.8 µM
same,growth at 10 µM,NCI/ADR-RES [3],-28%
same,growth at 0.01 µM,SN12C [4],96%
same,growth at 0.01 µM,MCF7,92%
same,growth at 10 µM,[5],-63%
same,growth at 10 µM,[6],-22%
same,growth at 100 µM,[7],-56%
same,growth at 100 µM,A549 [8],-64%
same,growth at 0.1 µM,[9],96%
same,growth at 0.1 µM,M14,103%
same,growth at 100 µM,NCI/ADR-RES [10],-33%
same,growth at 10 µM,Malme-3M,-77.3%
same,growth at 10 µM,MDA-MB-435,-81.1%
same,growth at 0.1 µM,[11],100%
same,growth at 1 µM,SR,-20%
same,growth at 1 µM,[12],29%
same,growth at 10 µM,[13],-74%
same,growth at 10 µM,NCI-H460,-70%
same,growth at 10 µM,[14],-73%
same,growth at 10 µM,KM12,-84%
same,growth at 10 µM,[15],-53%
same,GI50,[16],1.74 µM
same,TGI,[16],3.67 µM
same,CC50,[16],14.2 µM
Fc1ccc(-c2nc(Nc3ccc(-c4nc5ccccc5[nH]4)cc3)nc(N3CCOCC3)n2)cc1,GI50,A549 [1]; read-out: GI50,3.24 µM
same,CC50,A549 [1]; [17],> 100 µM
same,TGI,A549 [1]; read-out: TGI,> 100 µM
same,GI50,A549 [1]; read-out: pGI50 (converted),3.24 µM
same,CC50,A549 [1]; [18],> 100 µM
same,TGI,A549 [1]; read-out: pTGI (converted),> 100 µM
same,GI50,EKVX; read-out: GI50,2.6 µM
same,LC50,EKVX; read-out: LC50,> 100 µM
same,TGI,EKVX; read-out: TGI,> 100 µM
same,GI50,EKVX; read-out: pGI50 (converted),2.63 µM
same,LC50,EKVX; read-out: pLC50 (converted),> 100 µM
same,TGI,EKVX; read-out: pTGI (converted),> 100 µM
same,GI50,NCI-H23; read-out: GI50,2.57 µM
same,CC50,NCI-H23; [17],> 100 µM
same,TGI,NCI-H23; read-out: TGI,9.9 µM
same,GI50,NCI-H23; read-out: pGI50 (converted),2.57 µM
same,CC50,NCI-H23; [18],> 100 µM
same,TGI,NCI-H23; read-out: pTGI (converted),10 µM
same,LC50 (50% lethal concentration),SN12C [2],> 100 µM
same,GI50,SN12C [2]; read-out: GI50,3.19 µM
same,TGI,SN12C [2]; read-out: TGI,23 µM
same,GI50,SN12C [2]; read-out: pGI50 (converted),3.16 µM
same,CC50,SN12C [2],> 100 µM
same,TGI,SN12C [2]; read-out: pTGI (converted),22.9 µM
same,growth at 10 µM,NCI/ADR-RES [3],10%
same,growth at 0.01 µM,SN12C [4],95%
same,growth at 0.01 µM,MCF7,94%
same,growth at 10 µM,[5],-37%
same,growth at 10 µM,[6],-13%
same,growth at 100 µM,[7],-20%
same,growth at 0.1 µM,[9],89%
same,growth at 0.1 µM,M14,99%
same,growth at 100 µM,NCI/ADR-RES [10],-13%
same,growth at 10 µM,Malme-3M,-65.7%
same,growth at 10 µM,MDA-MB-435,-38%
same,growth at 0.1 µM,[11],97%
same,growth at 1 µM,SR,37%
same,growth at 1 µM,[12],91%
same,growth at 10 µM,[13],-34%
same,growth at 10 µM,NCI-H460,-22%
same,growth at 10 µM,[14],-55%
same,growth at 10 µM,KM12,-28%
same,growth at 10 µM,[15],15%
same,GI50,[16],2.68 µM
same,TGI,[16],6.65 µM
same,CC50,[16],7.76 µM
